As usually defined, the IC50 is the concentration at which inhibition is half-maximal. For orientation: Kd means the equilibrium constant for the complex coming apart.

The record followed here is ChEMBL document CHEMBL4376875, “Synthesis and Biological Evaluation of B-Cell Lymphoma 6 Inhibitors of N-Phenyl-4-pyrimidinamine Derivatives Bearing Potent Activities against Tumor Growth” (J Med Chem, 2020).

In assay [1] the target is B-cell lymphoma 6 protein (Homo sapiens, UniProt P41182, C67R/C84N/C8Q). Kind of assay: Inhibition of recombinant human C-terminal GST-tagged BCL6 BTB domain C8Q/C67R/C84N triple mutant expressed in Escherichia coli BL21 (DE3) cells assessed as reduction in SMRT/BTB domain interaction incubated for 1 hr by HTRF assay. (In general: TR-FRET usually uses a lanthanide donor and a delayed reading to cut background.)

For assay [2], the system named is Farage. Put plainly: Antiproliferative activity against human Farage cells assessed as reduction in cell viability incubated for 72 hrs by CCK8 assay. A general note: Tetrazolium dyes change colour on reduction, which living cells bring about.
In assay [3] the test system is SUD4. Kind of assay: Induction of apoptosis in human SUDHL4 cells assessed as late apoptotic cells at 2.5 uM incubated for 48 hrs by annexin V-FITC and propidium iodide staining based flow cytometry analysis (reference value: 1.39%). The format is functional.
The test system of assay [4] is SUD4. Kind of assay: Induction of apoptosis in human SUDHL4 cells assessed as early apoptotic cells at 1.25 uM incubated for 48 hrs by annexin V-FITC and propidium iodide staining based flow cytometry analysis (reference value: 2.62%). The format is functional.
Assay [5] deals with SUD4. Kind of assay: Antiproliferative activity against human SUDHL4 cells assessed as reduction in cell viability incubated for 72 hrs by CCK8 assay. The settings on record: SU-DHL-4, 72 h.
In assay [6] the test system is Toledo. Kind of assay: Antiproliferative activity against BCL6-negative human Toledo cells assessed as reduction in cell viability incubated for 72 hrs by CCK8 assay.
The test system of assay [7] is Toledo. Kind of assay: Antiproliferative activity against human Toledo cells transfected with empty vector lentivirus assessed as reduction in cell viability up to 20 uM incubated for 72 hrs by CCK8 assay. The format is functional, cell-based. The essentials: (§1)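 Lentivirus made by transfection; supernatant collected at 48 h and 72 h. DLBCL cells infected with virus plus 8 μg/mL polybrene for 48 h, then selected in RPMI 1640 with 2 μg/mL puromycin. Transduced cells seeded at 2 × 10⁴ cells/well and exposed to compound for 72 h. CCK8 added, 1-2 h at 37 °C, absorbance read at 450 nm. Run in triplicate.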

The test system of the next assay is NCM460. Kind of assay: Cytotoxicity against human NCM460 cells assessed as reduction in cell viability incubated for 72 hrs by CCK8 assay. Particulars: NCM460, 72 h.
For assay [8], the system named is SUD4. Put plainly: Antiproliferative activity against human SUDHL4 cells assessed as living cells and S phase cells at 1.25 uM incubated for 48 hrs by Edu based flow cytometry analysis (reference value: 48.3%). (Flow cytometry measures light scatter and fluorescence of single cells or particles in a stream.)
Assay [9] has as its system Farage. Put plainly: Antiproliferative activity against human Farage cells transfected with lentivirus expressing BCL6 shRNA assessed as reduction in cell viability at 10 to 80 uM incubated for 72 hrs by CCK8 assay. The format is functional, cell-based.
Assay [10] concerns SUD4. Kind of assay: Induction of apoptosis in human SUDHL4 cells assessed as early apoptotic cells at 0.625 uM incubated for 48 hrs by annexin V-FITC and propidium iodide staining based flow cytometry analysis (reference value: 2.62%). The format is functional.
The subject of a further assay is OCI-Ly7. Put plainly: Antiproliferative activity against human OCI-LY7 cells assessed as reduction in cell viability incubated for 72 hrs by CCK8 assay. The settings on record: OCI-Ly7, 72 h.
The next assay concerns L02. Kind of assay: Cytotoxicity against human LO2 cells assessed as reduction in cell viability incubated for 72 hrs by CCK8 assay. Particulars: L02, 72 h.
In assay [11] the test system is SUD4. Put plainly: Induction of apoptosis in human SUDHL4 cells assessed as late apoptotic cells at 1.25 uM incubated for 48 hrs by annexin V-FITC and propidium iodide staining based flow cytometry analysis (reference value: 1.39%). Type of assay: functional.
For assay [12], the system named is SUD4. Put plainly: Antiproliferative activity against human SUDHL4 cells assessed as living cells and S phase cells at 2.5 uM incubated for 48 hrs by Edu based flow cytometry analysis (reference value: 48.3%).
The subject of assay [13] is Toledo. Kind of assay: Antiproliferative activity against human Toledo cells transfected with lentivirus overexpressing BCL6 assessed as reduction in cell viability up to 20 uM incubated for 72 hrs by CCK8 assay. Type of assay: functional, cell-based. The essentials:
as §1

For the next assay, the system named is PNT1A. Put plainly: Cytotoxicity against human PNT1A cells assessed as reduction in cell viability incubated for 72 hrs by CCK8 assay.
Assay [14] concerns SUD4. Kind of assay: Induction of apoptosis in human SUDHL4 cells assessed as early apoptotic cells at 2.5 uM incubated for 48 hrs by annexin V-FITC and propidium iodide staining based flow cytometry analysis (reference value: 2.62%). The format is functional.
For assay [15], the system named is Farage. Put plainly: Antiproliferative activity against human Farage cells transfected with empty vector lentivirus assessed as reduction in cell viability at 10 to 80 uM incubated for 72 hrs by CCK8 assay. Type of assay: functional, cell-based. The essentials:
as §1

Assay [16] concerns SUD4. Kind of assay: Induction of apoptosis in human SUDHL4 cells assessed as late apoptotic cells at 0.625 uM incubated for 48 hrs by annexin V-FITC and propidium iodide staining based flow cytometry analysis (reference value: 1.39%). Type of assay: functional.
The next assay has as its system DOHH-2. Kind of assay: Antiproliferative activity against human DOHH2 cells assessed as reduction in cell viability incubated for 72 hrs by CCK8 assay. Particulars: DOHH-2, 72 h.
Assay [17] can be described thus: Cytotoxicity against HAF cells assessed as reduction in cell viability incubated for 72 hrs by CCK8 assay. Particulars: Homo sapiens.
The subject of assay [18] is SUD4. Kind of assay: Antiproliferative activity against human SUDHL4 cells assessed as living cells and S phase cells at 0.625 uM incubated for 48 hrs by Edu based flow cytometry analysis (reference value: 48.3%).
Assay [19] concerns the target B-cell lymphoma 6 protein (Homo sapiens, UniProt P41182). Put plainly: Binding affinity to lateral groove of BCL6 BTB domain (unknown origin). Put shortly: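 GST-tagged BCL6 protein was expressed in E. coli BL21(DE3), purified on glutathione Sepharose, dialysed into PBS and used for biolayer interferometry. GST biosensors were hydrated 10 min in kinetics buffer (1× PBS, 0.02% Tween 20), given a 60 s baseline, then loaded with BCL6-GST at 50 ng/mL for 300-600 s. After a second 60 s baseline, sensors were dipped into serially diluted compound.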

Assay [20] has as its system Mus musculus. Kind of assay: In vivo inhibition of GC formation in NP-CGG immunized C57BL/6 mouse assessed as splenic GC B cells (GL7+FAS+B220+) at 50 mg/kg/day, ip for 12 days starting from 2 days after NP-CGG addition by flow cytometry (reference value: 1.97%). The format is functional. Also on record: scale not given: the % may be the effect or the level left.
The species entered for assay [21] is Mus musculus. The settings on record: C57BL/6, 50 mg/kg.

Molecules are shown by their SMILES. Activity calls are given as the source filed them. The calls are words filed in the database; no cut-off is given here. A value given as a limit tells only on which side of the number the result lay.

On to `COc1ccc(Nc2nc(N3C[C@@H](C)N[C@@H](C)C3)ncc2F)cc1NC(=O)c1ccc(Br)o1`, for which the IC50 in [1] was more than 20 µM.

With `COc1ccc(Nc2nc(N3C[C@@H](C)N[C@@H](C)C3)ncc2F)cc1NC(=O)c1ccc(Br)s1`, the IC50 in assay [1] is more than 20 µM.

Consider `O=C1Cc2cc(Nc3nc(NCc4cccnc4)ncc3Cl)ccc2N1`, for which the IC50 with Farage [2] was 33.5 µM; with SUD4 [5], 24.3 µM; with Toledo [6], 39.5 µM; in the assay with NCM460, more than 100 µM; with OCI-Ly7, 33.9 µM; in the assay with L02 it was more than 100 µM. The results for the IC50 (in the assay with PNT1A; with DOHH-2; in [17]) were more than 100 µM, 47.6 µM and more than 100 µM, respectively. Further, the Activity with SUD4 [3] turned out to be 1.74%; with SUD4 [4] it was 3.43%; in the assay with SUD4 [8], 41.6%; with SUD4 [10] it was 3.11%; in the assay on SUD4 [11], 1.97%; in the assay on SUD4 [12], 41.2%. Also, the Activity amounted to 3.15% in the assay on SUD4 [14], 1.89% in the assay on SUD4 [16] and 43.4% in the assay on SUD4 [18]. The result in the assay on Toledo [7], in the assay with Farage [9], with Toledo [13] and in the assay on Farage [15] was Active.

Turning to `O=C(O)CC(C(=O)O)N1C(=O)/C(=C2/C(=O)Nc3ccc(Br)cc32)SC1=S` (stereo not drawn), the Kd in assay [19] stood at 138 µM.

Turning to `COc1cc(Nc2nc(N3C[C@@H](C)N[C@@H](C)C3)ncc2F)ccc1NC(=O)c1ccc(Br)o1`, the IC50 in assay [1] was more than 10 µM.

Turning to `CCCCNc1ncc(F)c(Nc2ccc(OC)c(Cl)c2)n1`, the half-maximal inhibitory concentration (IC50) in [1] was more than 10 µM.

On to `O=C(O)CCN1C(=O)/C(=C2/C(=O)Nc3ccc(Cl)cc32)SC1=S`, for which the IC50 in the assay with Farage [2] was 33.9 µM; with SUD4 [5] it was 51.3 µM; with Toledo [6] it was 65.3 µM; in the assay on NCM460, more than 100 µM; in the assay with OCI-Ly7 it was 39 µM; with L02 it was more than 100 µM. Moreover, the IC50 was more than 100 µM in the assay with PNT1A, 35.1 µM in the assay on DOHH-2 and more than 100 µM in [17]. Moreover, the Activity in the assay with SUD4 [3] was 1.96%; with SUD4 [4], 2.62%; with Mus musculus [20], 0.73%; in the assay with SUD4 [8] it was 45.1%; in the assay on SUD4 [10] it was 2.86%; in the assay on SUD4 [11], 1.73%. Further, the Activity is given as 47.4% in the assay with SUD4 [12], 3.19% with SUD4 [14], 1.81% in the assay with SUD4 [16] and 48.5% in the assay with SUD4 [18]. In addition, the result with Farage [9], in the assay on Toledo [13] and with Farage [15] was Active. In addition, in the assay filed under Mus musculus [21], the inhibition entry was “Active”.

Consider `COc1ccc(Nc2nc(N3C[C@H](C)C[C@H](C)C3)ncc2F)cc1Cl`, for which, in assay [1], the IC50 was more than 10 µM.

With `COc1ccc(Nc2nc(N(CC(C)C)CC(C)C)ncc2F)cc1Cl`, in assay [1], the IC50 was more than 10 µM.

Regarding `COc1cc(Nc2nc(N3C[C@@H](C)N[C@@H](C)C3)ncc2F)ccc1NC(=O)c1ccc(Br)s1`, the IC50 in assay [1] was more than 10 µM.
